In all, about 2,500 compounds went through this assay and about 460 (18%) were called active. A selection follows. Unmarked numbers belong to inactive results.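 The calls were made as follows: active = mean activation above a cutoff of low control average plus 3 SD from the earlier screen (cut at about 12% in these data); inactive = the rest.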

The experiment in a line: IANBD-channel fluorescence artefacts in buffer – biochemical, artefact control for cardiac RTF calcium sensitizer project, confirmation (AID 504382). As to conditions: IANBD fluorescence interference counterscreen, EC20 Ca2+, at 7.2 µM, active compounds read high. In a few lines: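 Also added: EC20 calcium, 0.472 mM; dosing: single nominal 7.2 µM compound dose, 0.7% DMSO final; timing: 15 min, 25 °C; detection: fluorescence intensity, excitation 480 nm, emission 540 nm; replicates: each compound tested in triplicate wells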
On to `Nc1c2c(nc3ccccc13)CCN(Cc1ccccc1)C2`, for which the fluorescence artifact activation is 26.4% (active). For `CC(C)n1c(=O)c(C=Nc2cccc([N+](=O)[O-])c2)c(O)n(CCc2ccccc2)c1=O` the value was 1.6%; for `CC(C)c1ccc(N2C(=O)NC(=O)/C(=C/C=C/c3ccco3)C2=O)cc1`, -0.06%. For `CCOP(=O)(Cc1cc(C#N)oc1C)OCC` the value was 0.13%; for `OC12CCCCC1C(c1ccccc1)NCC2` (stereo not drawn), 0.14%.

As to `C=Cn1ccnc1P(=S)(c1nccn1C=C)c1nccn1C=C`, the fluorescence artifact activation was 6.72%. The result for `CN1Cc2c(c(C#N)c(N)n(C)c2=S)CC1(C)C` reads -0.06%; that for `COc1ccc2c3c([nH]c2c1)C(C)=NCC3`, 0.04%. The result for `Nc1c(C(=O)NCC2CCCO2)c2nc3ccccc3nc2n1Cc1ccco1` (stereo not drawn) reads 732% (active); that for `Cc1cc(C=C(C#N)C#N)ccc1N1CCCC1`, 0.79%; that for `FC(F)(F)c1ccc2c(c1)nnn2C1CCN(Cc2nnnn2Cc2ccccc2)CC1`, 0.25%. Consider `Cn1c(O)c(/C=C/C=Nc2ccccc2)c(=O)n(C)c1=S`, for which the fluorescence artifact activation was 5.68%. Regarding `Cn1c(O)c(/C=C/C=Nc2ccccc2)c(=O)n(C)c1=O`, the fluorescence artifact activation was -0.08%. On to `O=C1NC(=O)C(=Cc2ccc(N3CCOCC3)o2)C(=O)N1`, for which the fluorescence artifact activation was -0.04%. The result for `CCC1(C)OC(c2ccccc2)=C/C(=C/C=C2C(=O)NC(=O)NC2=O)O1` (stereo not drawn) reads 4.44%; that for `NC(=O)c1c(NC(=O)c2ccc(S(=O)(=O)N(CCCl)CCCl)cc2)sc2c1CCCCC2`, 0.08%; that for `CCn1c(O)c(C=Nc2ccc(N3CCOCC3)cc2)c(=O)n(CC)c1=S`, 23.9% (active). The result for `C=CCN1C(=O)/C(=C/c2ccc(N3CCOCC3)o2)C(=O)NC1=S` reads 5.89%; that for `O=c1[nH]c(=O)n(C2CCCCC2)c(O)c1/C=C/C=Nc1ccccc1`, 0.28%. The result for `CCCCC(=O)N/N=C/c1c(O)n(CC)c(=S)n(CC)c1=O` reads 0.21%; that for `O=c1[nH]c(=S)n(-c2ccc(Br)cc2)c(O)c1C=Nc1ccc(N2CCOCC2)cc1`, 0.07%.

For the molecule `C/C(=N\N1CCCCC1c1cccnc1)c1c(O)n(C2CCCCC2)c(=S)[nH]c1=O` (stereo not drawn), the fluorescence artifact activation was 13.8% (active). For `CCC(CO)NC(=O)C1C=C2c3cccc4[nH]cc(c34)CC2N(C)C1` (stereo not drawn) the value was 1.39%.

Regarding `CCN(CC)c1ccc(N=Cc2c(O)n(Cc3ccco3)c(=O)[nH]c2=O)cc1`, the fluorescence artifact activation was 0.1%. The result for `C[C@]12CCC3C(CC[C@H]4C[C@@H](O)[C@H](O)C[C@]34C)C1CC[C@@H]2O` (stereo partly drawn) reads 4.4%.

As to `Cc1ccc(-n2c(O)c(/C=C/C=Nc3ccccc3)c(=O)[nH]c2=O)cc1`, the fluorescence artifact activation is 7.82%. For `Cc1cc(Cl)ccc1C(=O)C1CCCN(C2CCSCC2)C1` (stereo not drawn) the value was 0%; for `CCN(CC)c1ccc(/C=C2\C(=O)NC(=S)N(C)C2=O)o1`, 7.26%.

Regarding `COc1ccc(-n2c(O)c(/C=C/C=Nc3ccccc3)c(=O)[nH]c2=O)cc1`, the fluorescence artifact activation was -0.12%. For `CC1=NCCc2c1[nH]c1cc(O)ccc21`, the fluorescence artifact activation was 0.1%. Turning to `O=Cc1c(C(=O)O)n(Cc2ccc(Cl)cc2)c2ccccc12`, the fluorescence artifact activation is 0.14%. The result for `CN1CCc2cc3c(c4c2C1Cc1ccccc1-4)OCO3` (stereo not drawn) reads 0.18%.

On to `O=c1[nH]c(=O)n(Cc2ccc(F)cc2)c(O)c1/C=N/Nc1ccccc1`, for which the fluorescence artifact activation is 6.04%.

For `CCCCN1C(=O)NC(=O)C2(Cc3ccccc3N3CCOCC32)C1=O` (stereo not drawn), the fluorescence artifact activation is -0.11%.

`COc1ccccc1N1C(=O)NC(=O)/C(=C/c2ccc3c4c(cccc24)CC3)C1=O`: the fluorescence artifact activation was 0.07%. For `COCCOC(=O)c1c(N)n(Cc2ccco2)c2nc3ccccc3nc12` the value was -0.01%; for `Cc1cc(Cl)nc(N)n1`, 14.3% (active). Turning to `COC(=O)C1=C(c2cccc(OC)c2OC)C[C@@H]2CC[C@H]1N2C(=O)NCc1ccco1`, the fluorescence artifact activation was 1.08%.

On to `Cn1cc(C=C(C#N)C#N)c2ccccc21`, for which the fluorescence artifact activation is 20% (active). The result for `CN1CCN(c2ccc(/C=C3\C(=O)NC(=S)N(c4cccc(Br)c4)C3=O)o2)CC1` reads -0.01%. Take `C=CCn1c(O)c(C=NC2CCN(Cc3ccccc3)CC2)c(=O)[nH]c1=O`: the fluorescence artifact activation was -0.06%.

As to `CCN(CC)c1ccc(/C=C2\C(=O)NC(=S)N(c3ccc(OC)cc3OC)C2=O)o1`, the fluorescence artifact activation is 0.1%. For `Cc1cc(N2CCCC2)ccc1C=C(C#N)C#N` the value was 17.8% (active); for `C=CCN1C(=O)/C(=C\c2ccc(N3CCOCC3)o2)C(=O)NC1=S`, 0.23%; for `COC(=O)C1=C(c2cccc(C#N)c2)C[C@@H]2CC[C@H]1N2C(=O)N1CCOCC1`, 1.36%. The result for `Cc1cccc(N2C(=O)/C(=C/c3ccc(N4CCN(C)CC4)o3)C(=O)NC2=S)c1C` reads 0.2%; that for `CCCc1cc(=O)oc2cc(OCC(=O)N3C[C@H]4C[C@@H](C3)c3cccc(=O)n3C4)ccc12`, 36.4% (active).

In the case of `O=c1cc(C(F)(F)F)c2cc3c4c(c2o1)CCCN4CCC3`, the fluorescence artifact activation was 19.7% (active).

`CC1=C[C@@H]2c3cccc4[nH]cc(c34)C[C@H]2N(C)C1`: the fluorescence artifact activation is 14.5% (active).

On to `CCc1ccccc1N1C(=O)/C(=C/c2ccc(N3CCN(C)CC3)o2)C(=O)NC1=S`, for which the fluorescence artifact activation is 119% (active). As to `COc1ccc(N2C(=O)NC(=O)/C(=C\c3cn(C)c4ccccc34)C2=O)cc1`, the fluorescence artifact activation is -0.05%. For `CCOc1ccc(N2C(=O)NC(=O)/C(=C\c3ccc(N4CCCCC4)o3)C2=O)cc1` the value was 51.4% (active).

Consider `O=c1[nH]c(=O)n(-c2ccccc2)c(O)c1/C=C/C=Nc1ccccc1`, for which the fluorescence artifact activation was 0.01%. As for `Cc1cc(C)c(Cn2c(C(=O)O)c(C=O)c3ccccc32)c(C)c1`, the fluorescence artifact activation is 0.05%. For `O=C1NC(=O)N(c2ccc3c(c2)OCO3)C(=O)/C1=C\c1ccc(N2CCCCC2)o1` the value was 0.37%; for `CCN(CC)C(=O)c1ccc(NC(=O)COc2ccc([N+](=O)[O-])cc2Cl)cc1`, 0.19%. As to `CCCc1cc(=O)oc2cc(OCC(=O)N3CCC(C(=O)O)(c4ccccc4)CC3)ccc12`, the fluorescence artifact activation is 0.1%. For `O=C1NC(=S)SC1=Cc1ccc(N(CCCl)CCCl)cc1` the value was -0.09%.

The values above are taken from PubChem BioAssay AID504382 (The Scripps Research Institute Molecular Screening Center, 2011).
